Results reported in ChEMBL document CHEMBL4342472, “Investigation of Inactive-State κ Opioid Receptor Homodimerization via Single-Molecule Microscopy Using New Antagonistic Fluorescent Probes” (J Med Chem, 2020).
The source made the active and inactive calls. The rule behind the calls is not given here.

How the values were obtained:
[1] = target: T1, Kappa-type opioid receptor (Homo sapiens, UniProt P41145); experiment: Displacement of [3H]-diprenorphine from recombinant human KOR transiently expressed in HEK293 cell membranes measured after 60 mins
How it was run: (§1)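 Membranes from HEK293T cells transiently transfected with human DOR, KOR or MOR; [3H]diprenorphine final 0.3 nM (DOR, KOR) or 0.2-0.3 nM (MOR) with varying competitor, 60 min at 37 °C in Tris/MgCl2/EDTA buffer pH 7.4. Nonspecific binding with 10 μM naloxone; IC50 by nonlinear regression converted to Ki via Cheng-Prusoff; selectivity as Ki ratio.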

[2] = target: Delta-type opioid receptor (Homo sapiens, UniProt P41143); experiment: Displacement of [3H]-diprenorphine from recombinant human DOR transiently expressed in HEK293 cell membranes measured after 60 mins; how it was run: as §1
[3] = target: Mu-type opioid receptor (Homo sapiens, UniProt P35372); experiment: Displacement of [3H]-diprenorphine from recombinant human MOR transiently expressed in HEK293 cell membranes measured after 60 mins; how it was run: as §1
[4] = species on record: Homo sapiens; experiment: Selectivity ratio of Ki for displacement of [3H]-diprenorphine from recombinant human DOR transiently expressed in HEK293 cell membranes to Ki for displacement of [3H]-diprenorphine from recombinant human KOR transiently expressed in HEK293 cell membranes; how it was run: as §1
[5] = species on record: Homo sapiens; experiment: Selectivity ratio of Ki for displacement of [3H]-diprenorphine from recombinant human MOR transiently expressed in HEK293 cell membranes to Ki for displacement of [3H]-diprenorphine from recombinant human KOR transiently expressed in HEK293 cell membranes; how it was run: as §1
[6] = target: T1, Kappa-type opioid receptor; experiment: Inverse agonist activity at recombinant human KOR transiently expressed in HEK293T cells co-expressing G-alphaqi assessed as reduction in dynorphin A-stimulated inositol phosphate accumulation measured after 180 mins by HTRF assay; type: functional, cell-based
[7] = target: T1, Kappa-type opioid receptor; experiment: Partial agonist activity at EA-tagged beta-arrestin2 fused KOR (unknown origin) stably expressed in HEK293 cells assessed as induction of beta-arrestin2 recruitment measured after 300 mins by chemiluminescence assay; type: cell-based
How it was run: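 PathHunter: HEK-293 cells stably expressing EA-tagged β-arrestin-2, transiently transfected with ProLink-tagged KOR-PK2; plated after 24 h, held a further 24 h at 37 °C. Compounds 1 pM to 10 μM final, 300 min at 37 °C, then detection mix 60 min at room temperature; chemiluminescence normalized to basal and dynorphin A maximum, nonlinear regression.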

[8] = target: T1, Kappa-type opioid receptor; experiment: Binding affinity to recombinant human KOR transiently expressed in CHOK1 cells at 50 nM measured 20 mins post compound washout by TIRF microscopic analysis relative to control; type: cell-based
How it was run: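 CHO-K1 cells transiently expressing human KOR, 24 h post-transfection; incubated 20 min at 37 °C with 50 nM fluorescent ligand in complete medium, then washed on-stage with fresh imaging buffer. TIRF images of the same cell taken every minute over 20 min; cell ROI intensity compared with pre-wash image, bleaching control included; triplicate experiments.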

[9] = target: T1, Kappa-type opioid receptor; experiment: Binding affinity to recombinant human KOR expressed in CHOK1 cells assessed as time of KOR colocalization in cell surface at 10 nM by single molecule microscopic analysis; type: cell-based
How it was run: (§2)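 Human KOR transiently expressed in CHO-K1 cells, labelled 4 h post-transfection with Cy5 probe (10 nM) and Cy3 probe (100 nM), rapid wash, TIRF single-molecule imaging at 20 °C in HEPES buffer pH 7.3. Particles tracked automatically; observed co-localization durations deconvolved (Lucy-Richardson) against a CD86-SNAP (SiR-labelled) non-interacting control.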

[10] = target: T1, Kappa-type opioid receptor; experiment: Binding affinity to recombinant human KOR transiently expressed in CHOK1 cells measured after 20 mins by TIRF microscopic analysis; type: cell-based
How it was run: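 Saturation binding on CHO-K1 cells transiently expressing human KOR (24 h post-transfection): 20 min incubation at 37 °C with each ligand concentration in complete medium, one wash in HEPES buffer pH 7.3, TIRF imaging. Mean whole-cell intensity (>30 cells per concentration), normalized to highest concentration, fitted by nonlinear regression for Kd; three replicates.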

[11] = target: T1, Kappa-type opioid receptor; experiment: Binding affinity to recombinant human KOR expressed in CHOK1 cells assessed as compound-coupled receptor mobility by measuring distribution in immobile phase at 100 nM measured after 20 mins by TIRF-SMM based TA-MSD analysis; type: cell-based
How it was run: (§3)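 Wild-type human KOR transiently transfected into CHO-K1 cells (Lipofectamine 2000); labelled 4 h post-transfection with probe at 100 nM for 20 min, washed in HEPES imaging buffer pH 7.3 and imaged by TIRF at 20 °C. Trajectories from automated particle tracking; time-averaged MSD of individual trajectories fitted to obtain diffusion coefficient and assign motion class.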

[12] = target: T1, Kappa-type opioid receptor; experiment: Binding affinity to recombinant human KOR expressed in CHOK1 cells assessed as compound-coupled receptor mobility by measuring distribution in sub-diffusion phase at 100 nM measured after 20 mins by TIRF-SMM based TA-MSD analysis; type: cell-based; how it was run: as §3
[13] = target: T1, Kappa-type opioid receptor; experiment: Binding affinity to recombinant human KOR expressed in CHOK1 cells assessed as compound-coupled receptor mobility by measuring distribution in normal diffusion phase at 100 nM measured after 20 mins by TIRF-SMM based TA-MSD analysis; type: cell-based; how it was run: as §3
[14] = target: T1, Kappa-type opioid receptor; experiment: Binding affinity to recombinant human KOR expressed in CHOK1 cells assessed as compound-coupled receptor mobility by measuring distribution in super diffusion phase at 100 nM measured after 20 mins by TIRF-SMM based TA-MSD analysis; type: cell-based; how it was run: as §3
[15] = target: T1, Kappa-type opioid receptor; experiment: Binding affinity to recombinant human KOR expressed in CHOK1 cells assessed as time of KOR colocalization in cell surface at 100 nM by single molecule microscopic analysis; type: cell-based; how it was run: as §2

Sequence of Delta-type opioid receptor (P41143 whole entry): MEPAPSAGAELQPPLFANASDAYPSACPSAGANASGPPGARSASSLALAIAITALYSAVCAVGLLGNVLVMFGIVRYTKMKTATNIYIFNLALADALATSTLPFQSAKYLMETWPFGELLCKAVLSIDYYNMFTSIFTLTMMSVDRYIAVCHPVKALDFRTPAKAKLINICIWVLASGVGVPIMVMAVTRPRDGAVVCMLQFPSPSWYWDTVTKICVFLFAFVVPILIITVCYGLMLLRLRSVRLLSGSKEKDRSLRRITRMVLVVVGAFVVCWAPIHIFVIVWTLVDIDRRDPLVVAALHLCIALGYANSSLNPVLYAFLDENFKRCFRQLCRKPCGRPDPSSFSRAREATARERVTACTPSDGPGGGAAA
Sequence of Mu-type opioid receptor (P35372 whole entry): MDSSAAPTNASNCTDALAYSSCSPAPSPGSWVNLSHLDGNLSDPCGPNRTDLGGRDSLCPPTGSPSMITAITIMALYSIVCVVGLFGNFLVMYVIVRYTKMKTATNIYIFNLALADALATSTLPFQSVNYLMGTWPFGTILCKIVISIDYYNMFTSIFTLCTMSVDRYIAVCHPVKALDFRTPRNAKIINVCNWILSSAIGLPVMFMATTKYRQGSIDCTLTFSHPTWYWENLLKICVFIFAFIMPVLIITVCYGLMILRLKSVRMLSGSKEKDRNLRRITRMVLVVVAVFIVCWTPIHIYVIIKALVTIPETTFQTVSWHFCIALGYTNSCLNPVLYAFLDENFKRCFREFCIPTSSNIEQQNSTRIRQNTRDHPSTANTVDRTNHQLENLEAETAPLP
T1 sequence (P41145 whole entry): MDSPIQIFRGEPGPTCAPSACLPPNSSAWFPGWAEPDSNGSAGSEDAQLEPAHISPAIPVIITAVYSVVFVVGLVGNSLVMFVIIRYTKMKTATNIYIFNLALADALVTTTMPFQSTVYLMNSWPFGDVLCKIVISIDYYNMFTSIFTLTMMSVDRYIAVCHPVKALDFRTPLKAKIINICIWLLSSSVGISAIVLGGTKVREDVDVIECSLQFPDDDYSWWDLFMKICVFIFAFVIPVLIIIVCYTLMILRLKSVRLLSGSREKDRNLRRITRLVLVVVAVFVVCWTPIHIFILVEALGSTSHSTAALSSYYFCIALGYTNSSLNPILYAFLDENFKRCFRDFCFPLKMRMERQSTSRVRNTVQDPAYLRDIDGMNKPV

Row | SMILES | Ki [1] [nM] | Ki [2] [nM] | Ki [3] [nM] | Ratio Ki [4] | Ratio Ki [5] | Activity [6] | Activity [7] | Activity [8] [%] | TIME [9] [h] | Kd [10] [nM] | Activity [11] [%] | Activity [12] [%] | Activity [13] [%] | Activity [14] [%] | TIME [15] [h]
1 | CN1/C(=C/C=C/C2=[N+](CCCCCC(=O)NCC(=O)NCC(=O)NCC(=O)NCC(=O)NCCCNC(=N)Nc3ccc4[nH]c5c(c4c3)C[C@@]3(O)[C@H]4Cc6ccc(O)c7c6[C@@]3(CCN4CC3CC3)[C@H]5O7)c3ccc(S(=O)(=O)[O-])cc3C2(C)C)C(C)(C)c2cc(S(=O)(=O)O)ccc21 | 3.2 | 280 | 110 | 88 | 34 | inactive | inactive |  |  |  |  |  |  |  | 
2 | CN1/C(=C/C=C/C=C/C2=[N+](CCCCCC(=O)NCCCNC(=N)Nc3ccc4[nH]c5c(c4c3)C[C@@]3(O)[C@H]4Cc6ccc(O)c7c6[C@@]3(CCN4CC3CC3)[C@H]5O7)c3ccc(S(=O)(=O)[O-])cc3C2(C)C)C(C)(C)c2cc(S(=O)(=O)O)ccc21 | 1.4 | 39 | 40 | 28 | 29 | Active | inactive | > 90 | < 2.78e-05 | 9.5 |  |  |  |  | 
3 | CN1/C(=C/C=C/C=C/C2=[N+](CCCCCC(=O)NCC(=O)NCC(=O)NCCCNC(=N)Nc3ccc4[nH]c5c(c4c3)C[C@@]3(O)[C@H]4Cc6ccc(O)c7c6[C@@]3(CCN4CC3CC3)[C@H]5O7)c3ccc(S(=O)(=O)[O-])cc3C2(C)C)C(C)(C)c2cc(S(=O)(=O)O)ccc21 | 1.1 | 106 | 100 | 100 | 91 | inactive | inactive | > 90 |  |  |  |  |  |  | 
4 | CN1/C(=C/C=C/C=C/C2=[N+](CCCCCC(=O)NCC(=O)NCC(=O)NCC(=O)NCC(=O)NCCCNC(=N)Nc3ccc4[nH]c5c(c4c3)C[C@@]3(O)[C@H]4Cc6ccc(O)c7c6[C@@]3(CCN4CC3CC3)[C@H]5O7)c3ccc(S(=O)(=O)[O-])cc3C2(C)C)C(C)(C)c2cc(S(=O)(=O)O)ccc21 | 1.8 | 193 | 133 | 107 | 74 | inactive | inactive | > 90 |  | 4.8 |  |  |  |  | 
5 | CN1/C(=C/C=C/C2=[N+](CCCCCC(=O)NCCCNC(=N)Nc3ccc4[nH]c5c(c4c3)C[C@@]3(O)[C@H]4Cc6ccc(O)c7c6[C@@]3(CCN4CC3CC3)[C@H]5O7)c3ccc(S(=O)(=O)[O-])cc3C2(C)C)C(C)(C)c2cc(S(=O)(=O)O)ccc21 | 8.6 | 31 | 380 | 4 | 44 | Active | inactive |  |  | 18.8 | 16 | 25 | 51 | 8 | < 2.78e-05
